# Results collected from several papers.
# Compare with care: the assays were run in different laboratories.
# Si: Sucrase-isomaltase, intestinal (Si, Rattus norvegicus, UniProt P23739)
# BRD1 bromodomain: Bromodomain-containing protein 1, bromodomain (BRD1, Homo sapiens, UniProt O95696)
# ESR1: Estrogen receptor (ESR1, Homo sapiens, UniProt P03372)
Structure (SMILES),target,test,test system,conditions,quantity,value
Cc1ccc(C(=O)Nc2ccc(CN3CCN(C)CC3)c(C(F)(F)F)c2)cc1C#Cc1cnc2cccnn12,"Hormonally up-regulated neu tumor-associated kinase (HUNK, Homo sapiens, UniProt P57058)","enzyme activity, inhibitor",,23.5 nM,remaining activity,94%
O=c1c(O[C@@H]2O[C@@H](CO)[C@H](O)[C@H]2O)c(-c2ccc(O)c(O)c2)oc2cc(O)cc(O)c12,Si,"enzyme activity, inhibitor",,200 µg/mL,inhibition,58.3%
O=C(Nc1cccc(-c2ccn[nH]2)c1)c1cccc2cn[nH]c12,"pqsE (Pseudomonas aeruginosa, UniProt P20581)","thermal stability, DSF",,100 µM,ΔTm,3.4 °C
C[S+]([O-])c1ccc(-c2nc(-c3ccncc3)c(-c3ccc(F)cc3)[nH]2)cc1 (stereo not drawn),BRD1 bromodomain,"thermal stability, DSF",,10 µM,ΔTm,-0.23 °C
CCOCc1nc(O)c(-c2nnc(Cc3ccc(Cl)cn3)o2)c(O)c1-c1c(OC)cccc1OC,"Apelin receptor (APLNR, Homo sapiens, UniProt P35414)","binding, radioligand",,,kon,5.17e+06 M⁻¹ s⁻¹
Nc1ncnc2occ(-c3ccc(NC(=O)Nc4cc(C(F)(F)F)ccc4F)cc3)c12,"Serine/threonine-protein kinase RIO2 (RIOK2, Homo sapiens, UniProt Q9BVS4)","cell-free assay, inhibitor",,20 µM,remaining signal,8.5%
NS(=O)(=O)c1ccc(Nc2nc(-c3ccc(F)cc3)c3ccccc3n2)cc1,BRD1 bromodomain,"binding, competition with immobilised ligand",,1 µM,remaining binding,2%
CC(C)(C)c1nc2c(s1)c1nc(N)ncc1c1ccc(NS(=O)(=O)c3c(F)cccc3F)c(F)c12,"Eukaryotic translation initiation factor 2-alpha kinase 1 (EIF2AK1, Homo sapiens, UniProt Q9BQI3)","enzyme activity, inhibitor, radiometric",,1 µM,remaining activity,69%
C=C(C)[C@@H]1CCC(C)=C[C@H]1c1c(O)cc(CCCCC)cc1O,"Polyunsaturated fatty acid lipoxygenase ALOX12 (ALOX12, Homo sapiens, UniProt P18054)","enzyme activity in cells, inhibitor",PMNL,10 µM,remaining activity,131%
O=c1c(O[C@@H]2O[C@H](CO)[C@@H](O)[C@H](O)[C@H]2O)c(-c2ccc(O)c(O)c2)oc2cc(O)cc(O)c12,Si,"enzyme activity, inhibitor",,50 µg/mL,inhibition,30.8%
O=C(O)C(=O)Cc1ccccc1,"D-dopachrome decarboxylase (Homo sapiens, UniProt P30046)","enzyme activity, substrate",,,Km,2400 µM
Cn1c2c(c3ccc(Cl)c(Cl)c31)C(C#N)C1(CCOCC1)NC2=O (stereo not drawn),"Rhodopsin kinase GRK1 (GRK1, Homo sapiens, UniProt Q15835)","thermal stability, DSF",,10 µM,ΔTm,0.4 °C
CCCc1c(-c2ccc(O)cc2)nn(-c2ccc(O)cc2)c1-c1ccc(O)cc1,ESR1,"reporter gene, agonist, luciferase",U2OS,,Emax,120%
O=C1OC[C@H]2OC(=O)c3cc(O)c(O)c(O)c3-c3c(O)c(O)c(O)c4c3C(=O)O[C@H]([C@H]3OC(=O)c5c-4c(O)c(O)c(O)c5[C@H]3O)[C@@H]2OC(=O)c2cc(O)c(O)c(O)c2-c2c1cc(O)c(O)c2O,Si,"enzyme activity, inhibitor",,200 µg/mL,inhibition,52.8%
O=C(c1ccc(F)cc1)N(Cc1ccccc1)C1CCCCC1,ESR1,cell-free assay,,10 µM,inhibition,32%
